Rad51 HR inh: blocks human Rad51 in homologous recombination. Q06609. hRad51 DNA strand exchange, fluorescence dequenching. inhibition, % at 10 µM. actives 0.085% (n = 200,000);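 active = inhibition above 40% at the single screening dose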;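 note: 0% = DMSO control wells and 100% = blanks with heterologous ssDNA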
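material = hRad51 filaments on single-stranded DNA | reagent = Donor/quencher-labelled 47-bp dsDNA substrate | compound = 10 µM final, single point | schedule = strand-exchange reaction 15 min at room temperature | measured by = fluorescein emission 520 nm, excitation 485 nm | read-out basis = % inhibition versus plate control and blank means | benchmarks = plate controls and plate blanks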
m-calpain inh: inhibitors of pig calpain II; purified calpain II, fluorogenic peptide substrate, 30 min; actives 0.37% (n = 220,000); AID 1236; inhibition, % at 16 µM;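 active = inhibition above about 50%, limit read from the data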
WT yeast gro inh: growth inhibition of WT yeast, mitochondrial fusion screen; mitochondrial fusion phenotypic screen, WT strain; inhibition, % at 10 µM; actives 2.1% (n = 190,000); AID 1362; in the data active = inhibition above about 58%; tested in S. cerevisiae
PMI activator: phosphomannose isomerase (human) activation | P34949 | purified human PMI, coupled resazurin fluorescence, 20 min; hits give high values; 1 = vehicle control, 0 substrate-free wells | activation factor at 20 µM | actives 0.005% (n = 190,000) | AID 1214;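 active = activation factor of 2 or more at 20 µM, relative to plate controls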
Target sequence (P34949 whole entry, looked up): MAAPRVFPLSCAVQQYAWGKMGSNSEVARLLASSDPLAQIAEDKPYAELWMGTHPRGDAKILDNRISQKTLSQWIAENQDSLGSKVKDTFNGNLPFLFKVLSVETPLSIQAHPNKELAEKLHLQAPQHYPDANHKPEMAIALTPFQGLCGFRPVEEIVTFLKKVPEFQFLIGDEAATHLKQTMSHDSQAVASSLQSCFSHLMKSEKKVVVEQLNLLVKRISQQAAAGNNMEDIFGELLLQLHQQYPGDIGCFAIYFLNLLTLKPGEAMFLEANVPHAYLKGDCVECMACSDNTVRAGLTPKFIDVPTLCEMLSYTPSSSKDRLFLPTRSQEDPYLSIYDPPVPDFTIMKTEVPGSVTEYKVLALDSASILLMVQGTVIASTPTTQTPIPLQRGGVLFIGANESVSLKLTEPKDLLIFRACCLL
PMI act satM6P: activators of human phosphomannose isomerase at near-saturating mannose 6-phosphate. P34949. coupled PMI enzyme assay, resazurin fluorescence, 20 min; hits give high values; 1 = untreated enzyme, 0 = substrate-free blank. activation factor at 20 µM. actives 0.34% (n = 190,000);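 active = activation factor of 2 or more at 20 µM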
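assay system = human phosphomannose isomerase with PGI, G6PDH, diaphorase coupling enzymes | quantity = 15 ng/mL PMI | incubation = enzyme reaction with compound 20 min at room temperature | medium = HEPES pH 7.4 buffer with MgCl2 and Tween-20 | compound dosing = one concentration, 20 µM, in 1% DMSO | measured by = Diaphorase-driven resazurin-to-resorufin fluorescence, excitation 544, emission 590 nm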
L major viab: inhibitors of Leishmania major promastigote growth; Leishmania major promastigotes, resazurin fluorescence viability; inhibition, % at 10 µM; actives 9% (n = 200,000); AID 1063; in the data active = inhibition above about 50%;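 note: promastigotes grown with compound for 44 hours at 28 °C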
* marks the source's active call; other numbers are inactive results; nt = no result shown. Hits are enriched below; roughly 9.8% of the tested compounds scored in any of these assays.

SMILES | Rad51 HR inh | m-calpain inh | WT yeast gro inh | PMI activator | PMI act satM6P | L major viab
N=C1C(c2ccccc2)=C(O)CN1c1cccc(S(=O)(=O)N2CCCCC2)c1 | 3 | -5 | nt | nt | nt | nt
Cc1nn(-c2ccccc2)c(Cl)c1/C=N/Nc1nncc(=O)[nH]1 | nt | -13 | nt | nt | nt | nt
COc1ccc(C2CC(c3ccc4ccccc4c3)=NN2C(=O)COC(=O)C2CCC(=O)N2)cc1 (stereo not drawn) | 3 | -34 | 14 | 0.9 | 1 | 32
COc1ccc(S(=O)(=O)N(C)C)cc1NCC(=O)Nc1ccc(Br)c(C)c1 | 8 | -13 | 1 | 1 | 1.1 | 24
CC(NS(=O)(=O)/C=C/c1ccccc1)C(=O)NCCc1ccc(S(N)(=O)=O)cc1 (stereo not drawn) | -7 | -43 | -4 | 1 | 0.9 | -1
CCCc1cc2c(=O)c(-c3ccc4c(c3)OCCO4)coc2cc1OS(C)(=O)=O | 3 | 13 | 4 | 0.8 | 0.9 | 76*
CCCn1c(N2CCN(Cc3ccc(Cl)cc3)CC2)nc2ccccc21 | -4 | 10 | 45 | 0.9 | 1 | 55*
CCNC(=S)Nc1cc(OCC)c(NC(=O)c2ccco2)cc1OCC | nt | 19 | 1 | 0.7 | 0.5 | 51*
Cc1ccc(NC(NC(=O)c2cccs2)C(Cl)(Cl)Cl)cc1C (stereo not drawn) | -1 | 4 | 37 | 0.7 | 0.8 | 25
CCC1(C)Cc2ccccc2-c2nc(NCCO)n(-c3ccc(C)cc3)c(=O)c21 (stereo not drawn) | 0 | -435 | -7 | 0.9 | 1 | 63*
COc1cc(C(=O)OCC(=O)c2c(N)n(C)c(=O)n(C)c2=O)ccc1OCCC(C)C | 0 | 7 | 4 | 1 | 1 | -6
O=C(NC(=S)N1CCN(Cc2ccccc2)CC1)c1ccco1 | 3 | -16 | -10 | 1.1 | 1.1 | -1
CS/C(=N\S(=O)(=O)c1ccccc1)c1ccccc1 | 2 | -9 | -3 | 1.7 | 2* | 49
Cc1cccc(NC(=S)NC2CC3CCCC(C2)N3Cc2cccs2)c1C (stereo not drawn) | -10 | -16 | 7 | 0.9 | 1 | 85*
COc1ccccc1NC(=O)CN1CCN(CC(=O)Nc2ccc(F)cc2)CC1 | 6 | -1 | -9 | 1.1 | 1.1 | 25
O=C(Nc1ccc2c(c1)OCO2)C1Cc2ccccc2CN1S(=O)(=O)c1cccs1 (stereo not drawn) | 1 | -102 | 9 | 0.9 | 0.9 | 99*
c1ccc2c(c1)CC/C2=N/Nc1nc2ccccc2[nH]1 | 8 | 24 | 77* | 0.9 | 0.9 | 100*
CNc1nc(SCc2ccc(C)cc2)nc2c1CCCC2 | 7 | 32 | 67* | 0.8 | 0.8 | 100*
CCOC(=O)c1c(C)oc2ccc(OC(=O)c3cccs3)cc12 | nt | 26 | 68* | 1 | 1 | -5
COC(=O)c1ccc(CN2CCN(Cc3ccccc3)C(CCO)C2)cc1 (stereo not drawn) | nt | 12 | 2 | 1 | 1 | 26
O=C(CN1CCCCC1)Nc1ccc(S(=O)(=O)N2CCCCCC2)cc1 | -6 | -4 | 7 | 1 | 1 | 8
O=S(=O)(Nc1nc2ccccc2nc1N1CCc2ccccc2C1)c1ccc(Br)cc1 | -28 | -50 | 32 | 1.6 | 1.9 | 13
COc1ccc(-c2nnc(-c3ccc(N(C)C)cc3)o2)cc1 | 1 | -193 | 8 | 0.9 | 0.9 | -9
CC(C)(CNC(=O)c1ccc([N+](=O)[O-])c(Cl)c1)CNC(=O)c1ccc([N+](=O)[O-])c(Cl)c1 | nt | 1 | 48 | 1.1 | 1.3 | 88*
CC1=NN(C(=O)c2c(Br)c(C)nn2C)C(O)(C(F)(F)F)C1 (stereo not drawn) | 7 | 4 | -4 | 1 | 1.1 | -4
SMILES | Rad51 HR inh | m-calpain inh | WT yeast gro inh | PMI activator | PMI act satM6P | L major viab
Cc1ccc(NC2=CC(=O)C(=O)c3ccccc32)cc1 | 2 | 22 | 65* | 0.9 | 0.4 | 99*
COc1ccc(-c2nnc(-c3ccc(N)cc3)o2)cc1 | -4 | -412 | 20 | 1 | 1 | 100*
O=C(NN1C(=O)c2ccccc2NC1c1ccco1)c1ccc(Br)cc1 (stereo not drawn) | 33 | -35 | 14 | 1.1 | 1.2 | 3
COC(=O)c1ccc(/C=C(\C#N)C(=O)NC(C)c2ccccc2)cc1 (stereo not drawn) | 5 | 19 | 40 | 0.9 | 0.9 | 99*
CCN1CCCC1CNCc1cccc(OC)c1OCc1ccc(F)cc1 (stereo not drawn) | nt | 13 | -3 | 1.2 | 1.2 | 63*
Cn1c(SCC(=O)Nc2cccc(S(=O)(=O)NC3=NCCCCC3)c2)nnc1-c1ccccc1 | -2 | -5 | -4 | 1 | 1 | 4
CCN(CC)S(=O)(=O)c1cc(NC(=O)C(C)N2CCN(Cc3ccc4c(c3)OCO4)CC2)ccc1C (stereo not drawn) | nt | -6 | -1 | 0.9 | 0.9 | 88*
COCCn1nnnc1C(c1ccc(OC)c(OC)c1)N1CCc2ccccc21 (stereo not drawn) | -3 | -47 | 6 | 1 | 0.9 | -6
O=C(Nc1cccnc1)c1ccccc1F | 10 | -12 | 12 | 1 | 1 | -3
COc1ccc(/C=C2/CCc3ccccc3C2=O)cc1OC | nt | -3 | -8 | 0.7 | 0.7 | 52*
CCn1c(Cc2ccccc2)nnc1SCc1cccc(C(=O)O)c1 | 10 | -5 | 3 | 1.1 | 1.1 | 61*
CC1(C)CC(N2CCCC2)=CC(=[N+]2CCCCCC2)C1 | 0 | 44 | 1 | 0.4 | 0.8 | 100*
CCCCC(=O)Nc1ccc(NC(=O)c2cccs2)cn1 | -1 | -8 | -2 | nt | nt | 83*
COc1ccc(OC)c(/C=N/NC(=O)c2cc3c(OC)c(OC)ccc3[nH]2)c1 | -8 | -12 | 10 | 0.8 | 0.7 | 72*
Cc1cccc(NC(=S)N/N=C2/CCCCc3ccccc32)c1 | -4 | 25 | 63* | 0.9 | 1 | 29
Cc1cccc(N(Cc2ccccc2)C(=O)CCl)c1 | -3 | 7 | -27 | 1.3 | 1.1 | 81*
Cc1cc(Cl)ccc1NC(=O)C1CCN(S(C)(=O)=O)CC1 | nt | 12 | -10 | 0.9 | 0.9 | -8
O=C1C2CCCCN2C(=O)N1CCCCN1CCN(c2ccc([N+](=O)[O-])cc2)CC1 (stereo not drawn) | -6 | 19 | -3 | 1 | 1 | -1
Cc1ccc(NC(=O)c2snc3ccc(Cl)cc23)cc1C | nt | -29 | 1 | 0.8 | 0.9 | -7
Cc1ccn(C)c(=N)c1 | 17 | -13 | nt | nt | nt | nt
Cc1nc(NC(=O)c2ccco2)sc1-c1csc(Nc2ccc(Cl)cc2Cl)n1 | -9 | -291 | 71* | 0.9 | 0.9 | 74*
Clc1ccccc1Sc1ccc(-c2ccccn2)s1 | 14 | -4 | nt | nt | nt | nt

Assay outcomes (PubChem BioAssay)
